Like-named read-outs stand apart in the source and are kept apart here.
Legend:
[1] = Pharmacokinetic studies in rats; format: in vivo; conditions: male, Sprague-Dawley, rat, plasma; for clearance: iv, 0.5 mg/kg; for bioavailability: po, 2 mg/kg
In short: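 Male Sprague-Dawley rats got a single IV bolus (0.5 mg kg−1, in 10% DMSO in 20% hydroxypropyl methyl β-cyclodextrin) or oral gavage (2 mg kg−1, in 40% polyethylene glycol in water). Plasma was taken pre-dose and up to 24 h and assayed by LC-MS/MS. CL and F came from non-compartmental analysis.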

[2] = tested on: HBV DNA in HBV-expressed HepG2.2.15 cells; experiment: In vitro anti-HBV activity in HepG2.2.15 cell line; format: cell-based; conditions: Hepatitis B virus; for activity at 1 µM: HepG2.2.15, 144 h, read-out: % HBV DNA remaining
In short: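 HepG2.2.15 cells were seeded at 5 × 10^5 per well in high-glucose DMEM with 10% heat-inactivated FBS, 300 mg L−1 G418, 1% non-essential amino acids and antibiotic–antimycotic, then held overnight at 37 °C, 5% CO2. Compound or 0.5% DMSO was given for 3 days, then renewed for 3 more days. Intracellular HBV DNA was measured by qPCR as % remaining versus vehicle; EC50 came from a 4-parameter nonlinear fit.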

[3] = In vitro microsomal stability; format: in vitro ADME; conditions: human liver microsomes, 1 μM
In short: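 Compound (1 μM) with pooled human liver microsomes (0.4 mg mL−1) in 100 mM potassium phosphate, pH 7.4, with 3.3 mM MgCl2 and 1.3 mM β-NADPH. Organic solvent was ≤1%, at 37 °C. Time-point samples were quenched with ice-cold acetonitrile containing internal standard, centrifuged, and the supernatants analysed by LC-MS/MS. Results are intrinsic clearance.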

CYP2C9 = CYP2C9 (Homo sapiens, UniProt P11712); experiment: CYP450 inhibition in human liver microsomes; format: in vitro ADME; conditions: pooled human liver microsomes, pH 7.4, probe tolbutamide (100 μM)
In short: (§1)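 Test compound at 10 μM with pooled human liver microsomes (0.2 mg mL−1) and a cocktail of 10 CYP probe substrates. Buffer was 100 mM potassium phosphate, pH 7.4, with 3.3 mM MgCl2, at 37 °C. β-NADPH (1.3 mM) started the reaction. After 10 min, ice-cold 3% formic acid in 5% acetonitrile stopped it. Centrifuged samples went to LC-MS/MS; each metabolite's formation is given as % inhibition versus control.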

CYP2B6 = molecular target: T1, CYP2B6 (Homo sapiens, UniProt P20813); experiment: CYP450 inhibition in human liver microsomes; format: in vitro ADME; conditions: pooled human liver microsomes, pH 7.4, probe bupropion (12 μM)
T1 sequence (P20813 1-491): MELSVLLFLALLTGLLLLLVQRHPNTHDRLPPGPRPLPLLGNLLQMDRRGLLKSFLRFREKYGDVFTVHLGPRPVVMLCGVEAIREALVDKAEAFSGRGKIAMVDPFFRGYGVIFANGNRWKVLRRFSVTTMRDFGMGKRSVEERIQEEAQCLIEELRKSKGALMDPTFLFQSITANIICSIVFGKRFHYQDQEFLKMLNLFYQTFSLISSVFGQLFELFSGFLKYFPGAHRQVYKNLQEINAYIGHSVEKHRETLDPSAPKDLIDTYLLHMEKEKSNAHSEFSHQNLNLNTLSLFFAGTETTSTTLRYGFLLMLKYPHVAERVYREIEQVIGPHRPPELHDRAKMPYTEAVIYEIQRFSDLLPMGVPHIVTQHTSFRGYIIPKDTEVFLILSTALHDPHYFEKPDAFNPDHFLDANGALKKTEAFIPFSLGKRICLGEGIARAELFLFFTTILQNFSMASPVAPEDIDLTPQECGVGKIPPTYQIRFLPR
In short: as §1

CYP2D6 = CYP2D6 (Homo sapiens, UniProt P10635); experiment: CYP450 inhibition in human liver microsomes; format: in vitro ADME; conditions: pooled human liver microsomes, pH 7.4, probe dextromethorphan (2.5 μM)
In short: as §1

HBV = conditions: cited from earlier work
[4] = Site of oxidative metabolism; format: in vitro ADME; conditions: ESI file S2
CYP2C19 = CYP2C19 (Homo sapiens, UniProt P33261); experiment: CYP450 inhibition in human liver microsomes; format: in vitro ADME; conditions: pooled human liver microsomes, pH 7.4, probe (S)-mephenytoin (50 μM)
In short: as §1

[5] = tested on: all tested CYPs: CYP1A2, CYP2A6, CYP2B6, CYP2C8, CYP2C9, CYP2C19, CYP2D6, CYP2E1, CYP3A4/5; experiment: CYP450 inhibition in human liver microsomes, all tested CYPs; format: in vitro ADME; conditions: pooled human liver microsomes, pH 7.4
In short: as §1

[6] = HepG2.2.15, read-out: HBV DNA inhibition EC50

Chain of CYP2C9 (P11712 whole entry): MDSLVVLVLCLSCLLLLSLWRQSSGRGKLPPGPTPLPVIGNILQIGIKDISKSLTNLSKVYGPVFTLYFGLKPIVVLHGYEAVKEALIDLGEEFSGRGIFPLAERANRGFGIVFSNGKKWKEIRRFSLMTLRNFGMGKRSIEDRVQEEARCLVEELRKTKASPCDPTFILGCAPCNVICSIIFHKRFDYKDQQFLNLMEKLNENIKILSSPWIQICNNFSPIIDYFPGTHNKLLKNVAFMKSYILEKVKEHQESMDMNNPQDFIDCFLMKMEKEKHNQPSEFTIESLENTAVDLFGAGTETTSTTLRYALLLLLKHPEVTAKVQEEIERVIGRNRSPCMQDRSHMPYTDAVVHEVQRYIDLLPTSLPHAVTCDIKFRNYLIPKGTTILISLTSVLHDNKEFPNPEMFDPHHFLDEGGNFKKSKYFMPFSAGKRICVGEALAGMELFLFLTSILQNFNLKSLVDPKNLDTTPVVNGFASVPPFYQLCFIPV
Chain of CYP2D6 (P10635 whole entry): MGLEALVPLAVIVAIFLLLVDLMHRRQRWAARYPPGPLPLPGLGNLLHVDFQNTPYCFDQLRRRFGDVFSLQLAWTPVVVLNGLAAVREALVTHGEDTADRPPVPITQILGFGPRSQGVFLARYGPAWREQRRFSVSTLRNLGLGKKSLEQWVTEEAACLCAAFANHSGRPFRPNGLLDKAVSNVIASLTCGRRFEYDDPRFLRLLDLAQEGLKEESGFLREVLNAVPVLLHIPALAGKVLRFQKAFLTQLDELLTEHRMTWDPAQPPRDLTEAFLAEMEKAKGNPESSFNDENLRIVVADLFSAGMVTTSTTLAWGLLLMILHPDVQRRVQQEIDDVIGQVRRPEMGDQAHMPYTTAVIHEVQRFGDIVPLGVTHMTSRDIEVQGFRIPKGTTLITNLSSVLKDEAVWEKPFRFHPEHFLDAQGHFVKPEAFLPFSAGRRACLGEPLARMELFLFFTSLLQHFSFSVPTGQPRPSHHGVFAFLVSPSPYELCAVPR
Chain of CYP2C19 (P33261 whole entry): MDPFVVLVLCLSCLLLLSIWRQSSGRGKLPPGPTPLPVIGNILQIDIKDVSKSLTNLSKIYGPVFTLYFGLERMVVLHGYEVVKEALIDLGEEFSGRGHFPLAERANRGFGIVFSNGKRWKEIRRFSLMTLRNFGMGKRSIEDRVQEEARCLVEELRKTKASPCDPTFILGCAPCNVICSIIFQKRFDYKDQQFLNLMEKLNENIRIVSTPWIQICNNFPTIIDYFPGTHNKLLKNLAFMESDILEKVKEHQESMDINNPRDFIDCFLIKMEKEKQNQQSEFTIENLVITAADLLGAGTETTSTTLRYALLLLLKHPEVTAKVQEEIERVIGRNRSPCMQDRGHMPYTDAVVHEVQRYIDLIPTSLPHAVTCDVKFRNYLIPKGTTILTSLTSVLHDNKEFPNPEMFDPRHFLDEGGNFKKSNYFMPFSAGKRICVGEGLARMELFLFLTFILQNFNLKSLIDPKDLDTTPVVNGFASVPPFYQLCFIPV

Structure (SMILES)	EC50 [2, 6] [nM]	CLint ([3]; Table 4) [μL per min per mg protein]	inhibition at 10 min, 10 µM (CYP2C9) [%]	activity at 1 µM [2] [%]	inhibition at 10 min, 10 µM (CYP2B6) [%]	CLint ([3]; Table 3) [μL per min per mg protein]	also measured
Cc1cc(NC(=O)[C@H]2CCN(C(=O)c3ccc(-c4c(C)ncnc4C)[nH]3)[C@H]2C)ccc1F [CU15, (2S,3S)-1-(5-(4,6-Dimethylpyrimidin-5-yl)-1H-pyrrole-2-carbonyl)-N-(4-fluoro-3-methylphenyl)-2-methylpyrrolidine-3-carboxamide]	8.6 ± 2	4.9					clearance [1]: 20 mL/min/kg; bioavailability [1]: 44%; EC50 ([2]; HepG2.2.15): < 10 nM
O=C(Nc1cc(F)c(F)c(F)c1)[C@H]1CCN(C(=O)c2ccc(-c3cccnc3)[nH]2)C1 [CU05, (S)-1-(5-(Pyridin-3-yl)-1H-pyrrole-2-carbonyl)-N-(3,4,5-trifluorophenyl)pyrrolidine-3-carboxamide]			87	47	65	2.9	
O=C(Nc1cc(F)c(F)c(F)c1)[C@H]1CCN(C(=O)c2ccc(-c3cncnc3)[nH]2)C1 [CU08, (S)-1-(5-(Pyrimidin-5-yl)-1H-pyrrole-2-carbonyl)-N-(3,4,5-trifluorophenyl)pyrrolidine-3-carboxamide]			53	43	61	0.5	
O=C(Nc1cc(F)c(F)c(F)c1)[C@H]1CCN(C(=O)c2ccc(-c3ccncc3)[nH]2)C1 [CU06, (S)-1-(5-(Pyridin-4-yl)-1H-pyrrole-2-carbonyl)-N-(3,4,5-trifluorophenyl)pyrrolidine-3-carboxamide]			67	28	81	4.6	inhibition at 10 min, 10 µM (CYP2D6): 89%
Cc1cc(NC(=O)[C@H]2CCN(C(=O)c3ccc(-c4c(C)n[nH]c4C)[nH]3)[C@H]2C)ccc1F [CU16, (2S,3S)-1-(5-(3,5-Dimethyl-1H-pyrazol-4-yl)-1H-pyrrole-2-carbonyl)-N-(4-fluoro-3-methylphenyl)-2-methylpyrrolidine-3-carboxamide]	14.9 ± 3	11.7					
C[C@H](NS(=O)(=O)c1cc(C(=O)Nc2ccc(F)c(C#N)c2)n(C)c1)C(F)(F)F [JNJ-6379]							pEC 50 (HBV): 7.22 (ref. [15])
O=C(Nc1cc(F)c(F)c(F)c1)[C@H]1CCN(C(=O)c2ccc(C3CC3)[nH]2)C1 [CU02, (S)-1-(5-cyclopropyl-1H-pyrrole-2-carbonyl)-N-(3,4,5-trifluorophenyl)pyrrolidine-3-carboxamide]				48	50	14.5	Site of oxidative metabolic reactions [4]: oxidative metabolic reactions primarily occurred on the R group; inhibition at 10 min, 10 µM (CYP2C19): 53%
Cc1ncnc(C)c1-c1ccc(C(=O)N2CC[C@H](C(=O)Nc3cc(F)c(F)c(F)c3)[C@@H]2C)[nH]1 [CU13, (2S,3S)-1-(5-(4,6-Dimethylpyrimidin-5-yl)-1H-pyrrole-2-carbonyl)-2-methyl-N-(3,4,5-trifluorophenyl)pyrrolidine-3-carboxamide]	17.8 ± 3	2.1					
Cc1ncnc(C)c1-c1ccc(C(=O)N2CC[C@H](C(=O)Nc3ccc(F)c(Cl)c3)[C@@H]2C)[nH]1 [CU14, (2S,3S)–N-(3-Chloro-4-fluorophenyl)-1-(5-(4,6-dimethylpyrimidin-5-yl)-1H-pyrrole-2-carbonyl)-2-methylpyrrolidine-3-carboxamide]	13.2 ± 2	2.9					clearance [1]: 12.3 mL/min/kg; bioavailability [1]: 66%
Cc1ccc(C(=O)N2CC[C@H](C(=O)Nc3cc(F)c(F)c(F)c3)C2)[nH]1 [CU01, (S)-1-(5-Methyl-1H-pyrrole-2-carbonyl)-N-(3,4,5-trifluorophenyl)pyrrolidine-3-carboxamide]				59		14.4	inhibition at 10 min, 10 µM [5]: < 20%
Cc1ncnc(C)c1-c1ccc(C(=O)N2CC[C@H](C(=O)Nc3ccc(F)c(Cl)c3)C2)[nH]1 [CU12, (S)–N-(3-Chloro-4-fluorophenyl)-1-(5-(4,6-dimethylpyrimidin-5-yl)-1H-pyrrole-2-carbonyl)pyrrolidine-3-carboxamide]	18.2 ± 2	3.6					
O=C(Nc1cc(F)c(F)c(F)c1)[C@H]1CCN(C(=O)c2cc3ccccc3[nH]2)C1 [CU03, (S)-1-(1H-Indole-2-carbonyl)-N-(3,4,5-trifluorophenyl)pyrrolidine-3-carboxamide]			62	44		9.2	Site of oxidative metabolic reactions [4]: oxidative metabolic reactions primarily occurred on the R group; inhibition at 10 min, 10 µM (CYP2C19): 63%; EC50 ([2]; HepG2.2.15): 447 nM; inhibition at 10 min, 10 µM (CYP2D6): 51%
O=C(Nc1cc(F)c(F)c(F)c1)[C@H]1CCN(C(=O)c2ccc(-c3ccccn3)[nH]2)C1 [CU07, (S)-1-(5-(Pyridin-2-yl)-1H-pyrrole-2-carbonyl)-N-(3,4,5-trifluorophenyl)pyrrolidine-3-carboxamide]				77		6.2	inhibition at 10 min, 10 µM [5]: < 20%
